Reference: ChEMBL document CHEMBL4422684, “Identification of novel lysine demethylase 5-selective inhibitors by inhibitor-based fragment merging strategy” (Bioorg Med Chem, 2019)
The source made the active and inactive calls. The calls are words filed in the database; no cut-off is given here.

Assays:
[1] = system: A549; assay: Inhibition of KDM4 in human A549 cells assessed as increase in H3K9me3 levels up to 25 uM after 48 hrs by Western blot analysis; assay type: cell-based
Procedure, shortened: (§1)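 A549 cells (5 × 10^5 per 2 mL well, RPMI1640 with 10% heat-inactivated FBS) exposed 48 h to compounds at 1, 5 or 25 µM. SDS lysates normalised by BCA, separated on 5-20% SDS-PAGE, blotted to PVDF, blocked in 5% milk/TBS-T, probed for H3K4me3, H3K9me3, H3K27me3 and total H3, detected by HRP chemiluminescence.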

[2] = system: A549; assay: Inhibition of KDM6 in human A549 cells assessed as increase in […] levels up to 25 uM after 48 hrs by Western blot analysis; assay type: cell-based; procedure, shortened: as §1
[3] = target: T1, Lysine-specific demethylase 5A (Homo sapiens, UniProt P29375); assay: Potency index, ratio of CPI-455 IC50 to test compound IC50 for human C-terminal FLAG-tagged KDM5A (1 to 1090 residues) expressed in baculovirus infected Sf9 insect cells
[4] = target: T2, Lysine-specific demethylase 6B (Homo sapiens, UniProt O15054); assay: Inhibition of human C-terminal FLAG-tagged KDM6B (1043 to end residues) expressed in baculovirus infected Sf9 insect cells using H3(21-44)-K27(Me3)-GK(Biotin)/2-OG as substrate measured after 1 hr by Alphalisa assay
Procedure, shortened: (§2)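 AlphaLISA demethylase assay in 50 mM HEPES pH 7.5, 0.1% BSA, 0.01% Tween 20 with DMSO. Enzyme and inhibitor combined, then peptide plus 2-OG (50 µM), Fe(II) (5 µM) and ascorbate (100 µM) in the added mix; 1 h at room temperature with shaking.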

[5] = target: T3, Lysine-specific demethylase 4A (Homo sapiens, UniProt O75164); assay: Inhibition of human N-terminal His-tagged KDM4A (1 to 350 residues) expressed in Escherichia coli using H3(21-44)-K36(Me3)-GK(Biotin)/2-OG as substrate measured after 1 hr by Alphalisa assay; procedure, shortened: as §2
T3 sequence (O75164 whole entry): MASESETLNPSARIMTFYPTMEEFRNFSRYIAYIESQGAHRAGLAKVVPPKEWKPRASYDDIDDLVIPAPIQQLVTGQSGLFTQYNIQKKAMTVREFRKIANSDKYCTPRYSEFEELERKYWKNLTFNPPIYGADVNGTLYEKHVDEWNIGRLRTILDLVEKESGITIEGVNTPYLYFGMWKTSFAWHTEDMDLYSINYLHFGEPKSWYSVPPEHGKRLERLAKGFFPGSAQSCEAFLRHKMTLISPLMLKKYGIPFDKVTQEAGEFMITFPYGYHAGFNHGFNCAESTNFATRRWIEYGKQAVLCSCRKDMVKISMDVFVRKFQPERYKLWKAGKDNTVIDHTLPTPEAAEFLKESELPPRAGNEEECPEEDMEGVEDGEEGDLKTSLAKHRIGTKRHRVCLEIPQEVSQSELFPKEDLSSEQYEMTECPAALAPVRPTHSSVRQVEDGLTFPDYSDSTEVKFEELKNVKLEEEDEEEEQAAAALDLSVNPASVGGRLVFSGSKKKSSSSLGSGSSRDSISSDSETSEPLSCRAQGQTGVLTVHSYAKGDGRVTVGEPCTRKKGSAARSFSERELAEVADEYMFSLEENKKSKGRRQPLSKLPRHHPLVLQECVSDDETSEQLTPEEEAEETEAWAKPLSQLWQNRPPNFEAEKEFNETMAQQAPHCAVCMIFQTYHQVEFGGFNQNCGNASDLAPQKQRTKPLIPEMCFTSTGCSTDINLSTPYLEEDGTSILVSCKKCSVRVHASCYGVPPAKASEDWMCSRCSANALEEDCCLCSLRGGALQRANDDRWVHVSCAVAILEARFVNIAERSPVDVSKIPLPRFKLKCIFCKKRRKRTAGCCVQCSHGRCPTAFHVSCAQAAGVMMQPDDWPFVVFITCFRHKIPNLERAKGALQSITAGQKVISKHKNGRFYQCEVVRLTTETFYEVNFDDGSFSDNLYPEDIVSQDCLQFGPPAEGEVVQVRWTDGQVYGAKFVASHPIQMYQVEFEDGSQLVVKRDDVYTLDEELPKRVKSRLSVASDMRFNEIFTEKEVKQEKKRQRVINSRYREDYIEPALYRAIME

[6] = target: T2, Lysine-specific demethylase 6B; assay: Inhibition of human C-terminal FLAG-tagged KDM6B (1043 to end residues) expressed in baculovirus infected Sf9 insect cells at 25 uM using H3(21-44)-K27(Me3)-GK(Biotin)/2-OG as substrate measured after 1 hr by Alphalisa assay relative to control; procedure, shortened: as §2
[7] = target: T1, Lysine-specific demethylase 5A; assay: Inhibition of human C-terminal FLAG-tagged KDM5A (1 to 1090 residues) expressed in baculovirus infected Sf9 insect cells at 25 uM using H3(1-21)K4(Me3)-GGK(Biotin)/2-OG as substrate measured after 1 hr by Alphalisa assay relative to control; procedure, shortened: as §2

T2 sequence (O15054 whole entry): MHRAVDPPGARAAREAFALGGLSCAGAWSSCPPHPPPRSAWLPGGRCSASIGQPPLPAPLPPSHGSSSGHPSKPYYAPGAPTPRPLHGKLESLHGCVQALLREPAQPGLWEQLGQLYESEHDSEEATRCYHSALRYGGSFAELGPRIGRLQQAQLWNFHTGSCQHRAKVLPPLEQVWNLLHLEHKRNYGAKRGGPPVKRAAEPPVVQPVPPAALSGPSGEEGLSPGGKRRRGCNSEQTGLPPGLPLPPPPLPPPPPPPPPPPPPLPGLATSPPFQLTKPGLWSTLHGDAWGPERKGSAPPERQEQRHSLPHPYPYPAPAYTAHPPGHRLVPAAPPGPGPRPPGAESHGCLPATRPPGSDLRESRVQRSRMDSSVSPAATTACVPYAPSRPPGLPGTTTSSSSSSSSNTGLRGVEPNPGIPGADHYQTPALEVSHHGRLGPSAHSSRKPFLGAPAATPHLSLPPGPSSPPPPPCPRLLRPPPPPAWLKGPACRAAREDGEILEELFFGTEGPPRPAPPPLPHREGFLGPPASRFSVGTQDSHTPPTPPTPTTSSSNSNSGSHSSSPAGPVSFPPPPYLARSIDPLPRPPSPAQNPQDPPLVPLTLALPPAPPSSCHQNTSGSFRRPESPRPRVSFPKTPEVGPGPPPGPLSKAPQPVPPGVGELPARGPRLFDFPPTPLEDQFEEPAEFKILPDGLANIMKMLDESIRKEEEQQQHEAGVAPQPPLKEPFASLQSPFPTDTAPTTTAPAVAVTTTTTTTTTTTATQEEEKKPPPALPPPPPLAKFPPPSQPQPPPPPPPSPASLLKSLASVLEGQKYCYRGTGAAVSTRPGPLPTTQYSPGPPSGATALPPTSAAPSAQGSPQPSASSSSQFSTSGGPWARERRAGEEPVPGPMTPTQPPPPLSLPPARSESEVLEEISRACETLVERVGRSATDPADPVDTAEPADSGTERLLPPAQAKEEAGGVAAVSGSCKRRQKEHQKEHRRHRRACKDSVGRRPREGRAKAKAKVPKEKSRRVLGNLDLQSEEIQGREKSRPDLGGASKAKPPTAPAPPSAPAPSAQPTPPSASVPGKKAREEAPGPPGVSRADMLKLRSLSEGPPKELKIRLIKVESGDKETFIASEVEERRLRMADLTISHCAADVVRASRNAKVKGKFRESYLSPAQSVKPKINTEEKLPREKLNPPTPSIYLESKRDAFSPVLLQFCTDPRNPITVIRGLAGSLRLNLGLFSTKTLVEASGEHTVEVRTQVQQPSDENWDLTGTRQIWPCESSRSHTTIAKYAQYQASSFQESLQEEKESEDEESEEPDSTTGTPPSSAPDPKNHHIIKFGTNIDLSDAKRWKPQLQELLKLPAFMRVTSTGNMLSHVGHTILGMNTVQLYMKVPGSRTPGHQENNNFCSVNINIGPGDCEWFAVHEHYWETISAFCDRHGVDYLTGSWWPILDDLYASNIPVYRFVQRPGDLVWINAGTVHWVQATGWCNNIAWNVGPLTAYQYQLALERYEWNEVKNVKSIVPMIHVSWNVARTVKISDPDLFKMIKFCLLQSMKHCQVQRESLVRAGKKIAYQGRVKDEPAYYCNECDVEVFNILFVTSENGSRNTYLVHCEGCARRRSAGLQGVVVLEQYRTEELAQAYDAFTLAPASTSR
T1 sequence (P29375 whole entry, the tested form may be a part): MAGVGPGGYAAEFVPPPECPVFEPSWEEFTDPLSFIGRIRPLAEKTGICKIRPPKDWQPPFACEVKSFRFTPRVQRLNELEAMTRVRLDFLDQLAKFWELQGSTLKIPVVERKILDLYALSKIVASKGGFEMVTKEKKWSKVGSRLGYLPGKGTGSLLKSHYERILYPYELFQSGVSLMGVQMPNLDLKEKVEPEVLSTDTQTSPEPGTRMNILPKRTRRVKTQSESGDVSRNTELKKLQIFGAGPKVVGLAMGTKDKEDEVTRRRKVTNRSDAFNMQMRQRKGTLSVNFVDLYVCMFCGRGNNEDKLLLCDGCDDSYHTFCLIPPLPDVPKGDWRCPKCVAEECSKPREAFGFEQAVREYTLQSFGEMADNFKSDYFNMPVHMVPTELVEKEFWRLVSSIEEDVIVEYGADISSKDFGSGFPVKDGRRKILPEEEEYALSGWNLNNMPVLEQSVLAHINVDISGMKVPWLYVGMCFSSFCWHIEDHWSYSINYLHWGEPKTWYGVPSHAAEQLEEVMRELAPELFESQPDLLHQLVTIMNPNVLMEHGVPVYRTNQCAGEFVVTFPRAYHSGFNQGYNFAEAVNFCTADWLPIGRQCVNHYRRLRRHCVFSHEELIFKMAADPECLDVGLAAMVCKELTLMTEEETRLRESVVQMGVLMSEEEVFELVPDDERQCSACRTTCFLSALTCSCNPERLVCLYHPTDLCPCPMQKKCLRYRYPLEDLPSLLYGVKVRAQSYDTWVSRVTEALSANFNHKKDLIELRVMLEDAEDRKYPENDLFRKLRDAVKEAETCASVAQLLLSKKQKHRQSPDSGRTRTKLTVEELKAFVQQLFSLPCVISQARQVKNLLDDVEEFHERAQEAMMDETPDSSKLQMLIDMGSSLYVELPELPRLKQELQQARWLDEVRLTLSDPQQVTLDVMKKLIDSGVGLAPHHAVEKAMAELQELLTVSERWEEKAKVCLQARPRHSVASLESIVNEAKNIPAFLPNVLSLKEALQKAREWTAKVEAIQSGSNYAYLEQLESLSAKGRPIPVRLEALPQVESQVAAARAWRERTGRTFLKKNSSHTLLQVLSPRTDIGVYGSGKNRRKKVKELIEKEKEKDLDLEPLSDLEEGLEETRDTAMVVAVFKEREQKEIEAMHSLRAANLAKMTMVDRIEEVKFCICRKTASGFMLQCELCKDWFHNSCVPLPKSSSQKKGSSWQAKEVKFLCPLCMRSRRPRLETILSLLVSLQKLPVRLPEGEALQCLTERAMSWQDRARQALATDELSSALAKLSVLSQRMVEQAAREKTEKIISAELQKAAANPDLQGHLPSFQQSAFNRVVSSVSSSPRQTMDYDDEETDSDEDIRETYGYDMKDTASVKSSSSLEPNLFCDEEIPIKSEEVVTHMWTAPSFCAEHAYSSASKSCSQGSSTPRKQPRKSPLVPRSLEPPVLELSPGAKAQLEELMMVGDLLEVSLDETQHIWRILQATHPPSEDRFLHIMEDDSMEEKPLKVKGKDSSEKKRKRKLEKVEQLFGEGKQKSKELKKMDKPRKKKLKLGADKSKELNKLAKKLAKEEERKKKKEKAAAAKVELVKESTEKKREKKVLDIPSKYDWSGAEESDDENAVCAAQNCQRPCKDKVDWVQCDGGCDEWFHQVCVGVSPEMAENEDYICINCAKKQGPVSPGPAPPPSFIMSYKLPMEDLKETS

## CCCCCCN(C)CCc1ccc(-c2[nH]c3c(C#N)cnn3c(=O)c2C(C)C)cc1
[1]
  inhibition: inactive
[2]
  inhibition: inactive

## CCCCCCN(C)Cc1ccc(-c2[nH]c3c(C#N)cnn3c(=O)c2C(C)C)cc1
[1]
  inhibition: inactive
[3]
  Ratio IC50: 22
[4]
  IC50: > 50 µM
[2]
  inhibition: inactive
[5]
  IC50: 25 µM

## CC(C)c1c(-c2ccccc2)[nH]c2c(C#N)cnn2c1=O
[6]
  inhibition: 69.1%
[7]
  inhibition: 100%
[4]
  IC50: 14.3 µM

## CCCCCN(C)CCCCC(=O)N(O)CCC(=O)O
[7]
  inhibition: 89.9%
